A short description of data set [1]: folding enthalpy; higher = less favourable; fluorescence melt of hairpins on a sequencing array, two-state fit. The note with it: sodium 0.088 M. The procedure, abridged: (§1)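 Bootstrapped two-state fits yielded melting temperature and folding enthalpy for library hairpins. Cy3 fluorescence, with annealed Cy3 and quencher oligos, was imaged on a sequenced MiSeq flow cell in 50 mM Na-HEPES pH 8.0, 25 mM NaCl in 2.5 °C steps up to 60 °C, and normalised to pre-quench Cy3 and to control constructs. Four replicates were combined by inverse variance, and fitted temperatures were raised by 9.35 °C to match UV melts.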

A short description of data set [2]: melting temperature; fluorescence melt of hairpins on a sequencing array, two-state fit, raised by 9.35 °C to match UV melts. The note with it: sodium 0.088 M. The procedure, abridged: as §1

Regarding GACTCACGAAAGTGGGTC (((.(((....))).))), in data set [1], the folding enthalpy is -41.1 kcal/mol. In data set [2], the Tm came to 57.6 °C.

Consider GATCATCGCCATGATC ((((((....)))))), for which the folding enthalpy in data set [1] was -35.7 kcal/mol. In addition, the Tm in data set [2] stood at 46.3 °C.

Take GCTCGGCGAAAGCTAAGC (((..((....))..))): the folding enthalpy in data set [1] is -15.8 kcal/mol. The Tm in data set [2] was found to be 44.4 °C.

Consider GTAGGCGAAAGCCCTTAC ((((((....)))..))), for which the folding enthalpy in data set [1] was -9.27 kcal/mol. The Tm in data set [2] was 37.9 °C.

With GGAACGGGAAACCATTCC ((((.((....)).)))), the folding enthalpy in data set [1] is -30.2 kcal/mol. The Tm in data set [2] worked out at 35.9 °C.

GTTCTGCGAAAGCATAAC (((.(((....))).))): the folding enthalpy in data set [1] is -25 kcal/mol. Besides, in data set [2], the Tm is 43.7 °C.

Turning to TTAGCGAAAGCTAA (((((....))))), in data set [1], the folding enthalpy is -16.2 kcal/mol. Also, in data set [2], the Tm stood at 51.2 °C.

On to GACTGTGGAAACACAGTC (((((((....))))))), for which the folding enthalpy in data set [1] was -37.5 kcal/mol. The Tm in data set [2] was found to be 66.5 °C.

As to GCGGATCGAAAGATGCGC (((.(((....))).))), the folding enthalpy in data set [1] was -38.6 kcal/mol. Besides, in data set [2], the Tm was 66.3 °C.

Take GCGCCAGGAAACCGACGC (((.(.(....).).))): the folding enthalpy in data set [1] is -29.5 kcal/mol. Also, the Tm in data set [2] came to 39.4 °C.

Turning to GCCTGAGGAAACCCAGGC (((((.(....).))))), the folding enthalpy in data set [1] is -36.5 kcal/mol. Besides, in data set [2], the Tm was found to be 53.2 °C.

For the sequence GATCATGGAAACACGATC ((((.((....)).)))), in data set [1], the folding enthalpy was -22.9 kcal/mol. Also, the Tm in data set [2] stood at 33.8 °C.

With GCAGAGGGAAACCTCCGC ((.((((....)))).)), the folding enthalpy in data set [1] is -26 kcal/mol. For the same sequence, the Tm in data set [2] came to 44.7 °C.

GATCACGAAAGTGACATC ((((((....)))..))): the folding enthalpy in data set [1] was -10.1 kcal/mol. In addition, the Tm in data set [2] came to 30 °C.

Take GGACCTGGAAACAGGTCC (((((((....))))))): the folding enthalpy in data set [1] is -28.2 kcal/mol. Further, the Tm in data set [2] stood at 68.7 °C.

With GAGATGCGAAAGCACCTC (((.(((....))).))), the folding enthalpy in data set [1] was -23.9 kcal/mol. Besides, the Tm in data set [2] was found to be 49 °C.

Take GATCTTTCGAAAGATC ((((((....)))))): the folding enthalpy in data set [1] is -40.8 kcal/mol. In addition, the Tm in data set [2] was 49.3 °C.

Take GTACACGAAAGTGTTAC ((((((....))).))): the folding enthalpy in data set [1] is -12.9 kcal/mol. Moreover, the Tm in data set [2] came out at 42.5 °C.

Turning to GCCTGAGCGAAAGCTGGC (((..(((....)))))), in data set [1], the folding enthalpy was -25.7 kcal/mol. Moreover, the Tm in data set [2] worked out at 52.6 °C.

GATCGTATCCACGATC ((((((....)))))): the folding enthalpy in data set [1] was -35.3 kcal/mol. Also, the Tm in data set [2] was determined as 56.9 °C.

On to GAGGATGCGAAAGCACTC (((..(((....)))))), for which the folding enthalpy in data set [1] was -14.2 kcal/mol. Moreover, the Tm in data set [2] amounted to 34.9 °C.

Turning to GTATGGGCGAAAGCCTAC (((..(((....)))))), the folding enthalpy in data set [1] is -7.19 kcal/mol. Further, the Tm in data set [2] came out at 36.9 °C.

Consider GCCCGACGAAAGTCCGGC (((.(((....))).))), for which, in data set [1], the folding enthalpy was -30.7 kcal/mol. In addition, the Tm in data set [2] is 51.8 °C.

As to GATCGAGAGCTCGATC ((((((....)))))), in data set [1], the folding enthalpy is -36.5 kcal/mol. In addition, the Tm in data set [2] came out at 51.8 °C.

Turning to GATCCATTAATGGATC ((((((....)))))), the folding enthalpy in data set [1] was -38.7 kcal/mol. Further, the Tm in data set [2] amounted to 54.8 °C.

Turning to GATCGCTCAAGCGATC ((((((....)))))), in data set [1], the folding enthalpy was -43.6 kcal/mol. Besides, the Tm in data set [2] came to 68 °C.

Consider GGGCAACGAAAGTTCCC (((.(((....)))))), for which the folding enthalpy in data set [1] is -22.1 kcal/mol. The Tm in data set [2] was 47.4 °C.

Turning to GTCCCCGAAAGGGAGGAC ((((((....)))..))), the folding enthalpy in data set [1] was -17.4 kcal/mol. Further, in data set [2], the Tm came to 49.7 °C.

For the sequence GTTCTGAAAAGAAC (((((....))))), the folding enthalpy in data set [1] is -27.5 kcal/mol. For the same sequence, the Tm in data set [2] was determined as 47 °C.

As to GCACATCGAAAGATTTGC (((.(((....))).))), in data set [1], the folding enthalpy is -36.1 kcal/mol. The Tm in data set [2] amounted to 45.2 °C.

Take GATCATTATTATGATC ((((((....)))))): in data set [1], the folding enthalpy is -32.2 kcal/mol. In addition, the Tm in data set [2] is 47.5 °C.

In the case of GACAGTGAAAACTGTC ((((((....)))))), the folding enthalpy in data set [1] is -28.6 kcal/mol. For the same sequence, in data set [2], the Tm is 56.4 °C.

Regarding GGGTTGGGAAACTGACCC ((((..(....)..)))), the folding enthalpy in data set [1] was -26.5 kcal/mol. Also, the Tm in data set [2] is 45.1 °C.

With GGCACCGAAAGGTGTGCC ((((((....)))..))), the folding enthalpy in data set [1] was -16.3 kcal/mol. Also, in data set [2], the Tm came to 55.4 °C.

Consider GATCACAGAGTGATC ((((((...)))))), for which, in data set [1], the folding enthalpy was -35 kcal/mol. For the same sequence, in data set [2], the Tm was 60.8 °C.

For the sequence GCCTTCGGAAACGAAGAC (.(((((....))))).), in data set [1], the folding enthalpy is -18.4 kcal/mol. Further, the Tm in data set [2] was found to be 43.3 °C.

With GTGAGGCGAAAGCCCAC (((.(((....)))))), the folding enthalpy in data set [1] was -18.4 kcal/mol. In data set [2], the Tm turned out to be 61.8 °C.

The values are drawn from the array DNA melting data of Ke et al. (doi:10.1101/2024.01.08.574731).
